Reference: ChEMBL document CHEMBL3351279, “Topoisomerase II inhibitors from the roots of Stellera chamaejasme L” (Bioorg Med Chem, 2014)
pIC50: −log10 of the molar value. Active and inactive are the calls of the source. The rule behind the calls is not given here.

How the values were obtained:
[1] = system: A549; assay: Cytotoxicity against human A549 cells after 72 hrs by SRB assay; format: functional, cell-based; settings: A549, 72 h
Outline: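 A549 cells grown in F12 with 10% heat-inactivated FBS (37°C, 5% CO2), seeded overnight, then exposed 72 h. Fixed in cold 10% TCA for 1 h at 4°C, stained with 4 mg/mL SRB in 1% acetic acid for 15 min, solubilized in 10 mM Tris-HCl, read at A560. Inhibition = [1 − A560treated/A560control]×100%; IC50 by Logit method, at least three independent tests.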

[2] = biological target: DNA topoisomerase 2-alpha (Homo sapiens) (UniProt P11388); assay: Inhibition of DNA topoisomerase-2 (unknown origin) assessed as inhibition of supercoiled pBR322 relaxation at 100 uM after 15 mins by gel electrophoresis
Sequence of DNA topoisomerase 2-alpha (Homo sapiens) (P11388 whole entry): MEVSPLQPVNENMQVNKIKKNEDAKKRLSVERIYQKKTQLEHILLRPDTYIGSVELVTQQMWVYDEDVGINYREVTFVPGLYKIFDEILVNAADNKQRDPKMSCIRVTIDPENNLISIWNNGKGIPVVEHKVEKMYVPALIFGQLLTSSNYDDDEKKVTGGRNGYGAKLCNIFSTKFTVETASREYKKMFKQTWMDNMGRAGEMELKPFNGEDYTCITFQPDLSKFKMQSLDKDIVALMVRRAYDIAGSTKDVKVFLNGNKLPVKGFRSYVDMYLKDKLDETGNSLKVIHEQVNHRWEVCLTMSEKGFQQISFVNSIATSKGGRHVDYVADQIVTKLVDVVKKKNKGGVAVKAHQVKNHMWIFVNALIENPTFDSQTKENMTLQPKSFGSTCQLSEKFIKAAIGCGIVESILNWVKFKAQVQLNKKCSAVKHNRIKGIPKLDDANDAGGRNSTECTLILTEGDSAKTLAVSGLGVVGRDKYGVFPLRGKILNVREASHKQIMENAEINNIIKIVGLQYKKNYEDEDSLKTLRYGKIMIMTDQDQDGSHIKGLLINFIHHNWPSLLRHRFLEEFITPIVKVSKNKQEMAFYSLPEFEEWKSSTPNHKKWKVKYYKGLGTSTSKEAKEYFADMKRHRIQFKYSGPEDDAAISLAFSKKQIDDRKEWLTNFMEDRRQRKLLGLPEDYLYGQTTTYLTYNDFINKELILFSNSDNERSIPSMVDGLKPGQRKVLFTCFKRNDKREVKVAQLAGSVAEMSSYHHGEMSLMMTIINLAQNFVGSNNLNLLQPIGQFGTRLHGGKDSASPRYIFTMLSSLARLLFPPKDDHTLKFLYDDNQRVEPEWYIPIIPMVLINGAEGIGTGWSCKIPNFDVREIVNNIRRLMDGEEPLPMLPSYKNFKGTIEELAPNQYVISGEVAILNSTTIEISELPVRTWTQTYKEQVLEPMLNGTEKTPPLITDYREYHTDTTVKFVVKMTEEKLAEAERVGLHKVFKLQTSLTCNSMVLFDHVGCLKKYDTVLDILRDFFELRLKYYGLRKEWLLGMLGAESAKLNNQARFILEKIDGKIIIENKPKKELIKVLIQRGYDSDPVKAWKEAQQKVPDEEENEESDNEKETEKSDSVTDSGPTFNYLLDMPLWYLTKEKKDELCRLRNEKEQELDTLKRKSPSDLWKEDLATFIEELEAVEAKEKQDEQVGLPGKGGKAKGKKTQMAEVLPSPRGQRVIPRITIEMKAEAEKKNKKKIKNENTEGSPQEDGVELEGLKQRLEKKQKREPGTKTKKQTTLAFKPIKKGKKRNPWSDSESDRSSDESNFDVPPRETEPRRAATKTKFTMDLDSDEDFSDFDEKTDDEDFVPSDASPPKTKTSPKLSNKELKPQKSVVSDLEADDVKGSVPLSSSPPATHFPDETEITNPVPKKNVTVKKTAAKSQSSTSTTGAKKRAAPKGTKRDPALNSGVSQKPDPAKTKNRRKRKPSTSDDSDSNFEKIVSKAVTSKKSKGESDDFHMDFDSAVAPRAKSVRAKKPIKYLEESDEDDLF
Outline: (§1)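 Supercoiled pBR322 relaxation with compounds at 100 µM. Topo I: 12.5 µg/mL DNA, 0.01 unit/µL enzyme, no ATP. Topo IIα: 6.67 µg/mL DNA, 0.0467 units/µL enzyme, 1 mM ATP. 37°C for 15 min, SDS stop, 1% agarose/TAE gel at 4 V/cm for 1 h, ethidium bromide stain.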

[3] = biological target: DNA topoisomerase 2-alpha (Homo sapiens) (UniProt P11388); assay: Inhibition of DNA topoisomerase-2 (unknown origin) assessed as inhibition of kDNA decatenation at 100 uM after 15 mins by agarose gel electrophoresis
[4] = biological target: T1, DNA topoisomerase 1 (Homo sapiens) (UniProt P11387); assay: Inhibition of DNA topoisomerase-1 (unknown origin) assessed as inhibition of supercoiled pBR322 relaxation up to 100 uM after 15 mins by gel electrophoresis; outline: as §1
T1 sequence (whole entry): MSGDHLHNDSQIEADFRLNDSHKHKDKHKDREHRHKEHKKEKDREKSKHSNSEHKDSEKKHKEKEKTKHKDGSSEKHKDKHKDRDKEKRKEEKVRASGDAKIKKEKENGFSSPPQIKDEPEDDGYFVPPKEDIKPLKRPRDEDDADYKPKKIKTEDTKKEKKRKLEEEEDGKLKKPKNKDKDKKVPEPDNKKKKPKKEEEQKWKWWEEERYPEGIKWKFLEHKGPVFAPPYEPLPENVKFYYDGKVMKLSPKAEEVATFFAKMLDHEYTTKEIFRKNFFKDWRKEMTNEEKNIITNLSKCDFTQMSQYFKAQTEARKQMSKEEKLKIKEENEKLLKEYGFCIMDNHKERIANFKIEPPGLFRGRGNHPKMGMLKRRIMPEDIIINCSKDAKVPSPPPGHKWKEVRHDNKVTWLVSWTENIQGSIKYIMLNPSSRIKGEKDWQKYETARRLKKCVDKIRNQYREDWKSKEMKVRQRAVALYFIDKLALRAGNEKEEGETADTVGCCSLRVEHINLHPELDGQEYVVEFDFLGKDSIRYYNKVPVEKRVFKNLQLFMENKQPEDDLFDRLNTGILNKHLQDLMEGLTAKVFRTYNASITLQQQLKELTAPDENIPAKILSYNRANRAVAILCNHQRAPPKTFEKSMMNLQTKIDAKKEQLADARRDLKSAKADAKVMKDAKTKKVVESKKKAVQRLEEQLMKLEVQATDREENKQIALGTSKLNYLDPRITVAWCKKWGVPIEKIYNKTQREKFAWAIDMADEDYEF

[5] = system: A549; assay: Cell cycle arrest in human A549 cells assessed as accumulation at G2 phase at 300 nM after 24 hrs by propidium iodide staining-based flow cytometry (reference value: 18%); format: functional
[6] = system: A549; assay: Induction of apoptosis in human A549 cells assessed as early apoptotic cells at 10 nM after 48 hrs by Annexin V/propidium iodide staining-based flow cytometry (reference value: 5.75%); format: functional
Outline: (§2)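 After 48 h exposure, A549 cells resuspended in cold binding buffer with Annexin-V-FITC and PI, kept 10 min at room temperature in the dark, then analyzed on a FACSCalibur. Annexin-V+/PI− cells counted as early apoptotic.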

[7] = system: A549; assay: Induction of apoptosis in human A549 cells assessed as early apoptotic cells at 30 nM after 48 hrs by Annexin V/propidium iodide staining-based flow cytometry (reference value: 5.75%); format: functional; outline: as §2
[8] = system: A549; assay: Cell cycle arrest in human A549 cells assessed as accumulation at G2/M phase at 10 to 300 nM after 24 hrs by propidium iodide staining-based flow cytometry; format: functional

inhibition [2] | inhibition [3] | inhibition [4] | SMILES | pIC50 [1] | also measured
Active | Active | inactive | COc1cc([C@H]2OC[C@@H]3Cc4cc(OC)c(O)cc4C[C@@H]32)ccc1O | 5.82 | 
Active | Active | inactive | C=C(C)[C@@]1(O)[C@H](OC(=O)/C=C/C=C/CCCCCCCC)[C@@H]2[C@@H]3O[C@]3(CO)[C@@H](O)[C@]3(O)C(=O)C(C)=C[C@H]3[C@@]2(O)[C@H](C)[C@H]1OC(C)=O | 7.62 | 
 |  |  | C=C(C)[C@]12C[C@@H](C)[C@@]34O[C@](CCCCCCCCC)(O[C@@H]1[C@@H]3[C@@H]1O[C@]1(CO)[C@@H](O)[C@]1(O)C(=O)C(C)=C[C@H]14)O2 [SIMPLEXIN] | 9.52 | 
 |  |  | C=C(C)[C@@]12O[C@@]3(/C=C/C=C/CCCCCCCCC)O[C@@H]1[C@@H]1[C@@H]4O[C@]4(CO)[C@@H](O)[C@]4(O)C(=O)C(C)=C[C@H]4[C@@]1(O3)[C@H](C)[C@H]2OC(C)=O | 9.40 | 
 |  |  | C[C@H]1CC=C2[C@H]1C[C@]1(O)C(=O)C[C@@]2(C)C1(C)CO (stereo not given in full) | 5.71 | 
Active | Active | inactive | C=C(C)[C@]1(OC(=O)/C=C\C=C\CCCCCCCCC)C[C@@H](C)[C@@]2(O)[C@H]([C@H]1O)[C@@H]1O[C@]1(CO)[C@@H](O)[C@]1(O)C(=O)C(C)=C[C@H]12 | 8.57 | Activity [5]: >50%; Activity [6]: 17.57%; Activity [7]: 19.94%; Activity [8]: Active
 |  |  | COc1cc(C[C@H]2COC(=O)[C@@H]2Cc2ccc3c(c2)OCO3)ccc1O | 6.56 | 
Active |  |  | COc1cc([C@@H]2c3cc4c(cc3[C@@H](O[C@@H]3O[C@@H]5CO[C@@H](C)O[C@H]5[C@H](O)[C@H]3O)[C@H]3COC(=O)[C@H]23)OCO4)cc(OC)c1O |  | 

SMILES | inhibition [2] | inhibition [3] | inhibition [4] | pIC50 [1] | also measured
C=C(C)[C@]12C[C@@H](C)[C@@]34O[C@](/C=C/C=C/CCCCCCCCC)(O[C@@H]1[C@@H]3[C@@H]1O[C@]1(CO)[C@@H](O)[C@]1(O)C(=O)C(C)=C[C@H]14)O2 | Active | Active | inactive | 9.15 | 
